In ChEMBL document CHEMBL1165965, “Synthesis and structure-activity relationships of 1,2,3,4-tetrahydropyrido[2,3-b]pyrazines as potent and selective inhibitors of the anaplastic lymphoma kinase” (Bioorg Med Chem, 2010):

How the values were obtained:
[1] = biological target: Mitogen-activated protein kinase kinase kinase kinase 1 (Homo sapiens) (UniProt Q92918); assay: Inhibition of HPK1 at 1 uM
[2] = biological target: Insulin-like growth factor 1 receptor (Homo sapiens) (UniProt P08069); assay: Inhibition of IGF1R at 1 uM
How it was run: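 Single-concentration screen on the Ambit KINOMEscan platform, run against a panel of 250–400 kinases. Per-kinase inhibition was also summarized as S(90), the fraction of kinases inhibited by more than 90%.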

[3] = biological target: T1, Tyrosine-protein kinase Tec (Homo sapiens) (UniProt P42680); assay: Inhibition of TEC at 1 uM
T1 sequence (whole entry): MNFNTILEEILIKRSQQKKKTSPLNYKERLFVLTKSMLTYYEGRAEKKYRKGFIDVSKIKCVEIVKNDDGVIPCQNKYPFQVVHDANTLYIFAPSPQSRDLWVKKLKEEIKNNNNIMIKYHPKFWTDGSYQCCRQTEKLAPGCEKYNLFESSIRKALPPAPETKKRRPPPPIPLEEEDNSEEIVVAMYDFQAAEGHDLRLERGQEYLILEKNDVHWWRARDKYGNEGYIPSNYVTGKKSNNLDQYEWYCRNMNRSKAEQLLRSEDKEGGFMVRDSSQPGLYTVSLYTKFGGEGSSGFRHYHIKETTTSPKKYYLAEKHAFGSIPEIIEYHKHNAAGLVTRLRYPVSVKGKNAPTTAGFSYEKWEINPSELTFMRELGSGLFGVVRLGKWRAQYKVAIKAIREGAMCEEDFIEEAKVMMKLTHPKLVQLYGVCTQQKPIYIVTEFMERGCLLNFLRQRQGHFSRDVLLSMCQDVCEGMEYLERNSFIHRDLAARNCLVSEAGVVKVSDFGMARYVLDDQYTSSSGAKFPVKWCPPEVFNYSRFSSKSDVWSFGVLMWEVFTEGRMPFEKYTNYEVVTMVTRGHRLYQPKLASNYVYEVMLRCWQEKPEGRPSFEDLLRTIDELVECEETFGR

[4] = biological target: Bone morphogenetic protein receptor type-1B (Homo sapiens) (UniProt O00238); assay: Inhibition of BMPR1B at 1 uM
[5] = biological target: T2, Serine/threonine-protein kinase Chk1 (Homo sapiens) (UniProt O14757); assay: Inhibition of CHEK1 at 1 uM
T2 sequence (whole entry): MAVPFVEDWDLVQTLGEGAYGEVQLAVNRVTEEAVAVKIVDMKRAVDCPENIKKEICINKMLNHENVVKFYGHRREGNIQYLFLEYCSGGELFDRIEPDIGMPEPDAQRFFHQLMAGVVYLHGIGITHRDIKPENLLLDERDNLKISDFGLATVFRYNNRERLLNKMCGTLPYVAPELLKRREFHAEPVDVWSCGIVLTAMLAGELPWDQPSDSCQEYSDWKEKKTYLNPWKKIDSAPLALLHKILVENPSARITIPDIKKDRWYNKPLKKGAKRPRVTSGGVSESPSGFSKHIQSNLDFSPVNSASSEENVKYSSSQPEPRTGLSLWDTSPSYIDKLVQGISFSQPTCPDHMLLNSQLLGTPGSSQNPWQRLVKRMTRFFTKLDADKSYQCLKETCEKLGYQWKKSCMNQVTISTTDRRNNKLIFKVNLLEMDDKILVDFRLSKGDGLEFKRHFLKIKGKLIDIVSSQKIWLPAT

[6] = biological target: T3, Serine/threonine-protein kinase DCLK3 (Homo sapiens) (UniProt Q9C098); assay: Inhibition of DCAMKL3 at 1 uM
T3 sequence (whole entry): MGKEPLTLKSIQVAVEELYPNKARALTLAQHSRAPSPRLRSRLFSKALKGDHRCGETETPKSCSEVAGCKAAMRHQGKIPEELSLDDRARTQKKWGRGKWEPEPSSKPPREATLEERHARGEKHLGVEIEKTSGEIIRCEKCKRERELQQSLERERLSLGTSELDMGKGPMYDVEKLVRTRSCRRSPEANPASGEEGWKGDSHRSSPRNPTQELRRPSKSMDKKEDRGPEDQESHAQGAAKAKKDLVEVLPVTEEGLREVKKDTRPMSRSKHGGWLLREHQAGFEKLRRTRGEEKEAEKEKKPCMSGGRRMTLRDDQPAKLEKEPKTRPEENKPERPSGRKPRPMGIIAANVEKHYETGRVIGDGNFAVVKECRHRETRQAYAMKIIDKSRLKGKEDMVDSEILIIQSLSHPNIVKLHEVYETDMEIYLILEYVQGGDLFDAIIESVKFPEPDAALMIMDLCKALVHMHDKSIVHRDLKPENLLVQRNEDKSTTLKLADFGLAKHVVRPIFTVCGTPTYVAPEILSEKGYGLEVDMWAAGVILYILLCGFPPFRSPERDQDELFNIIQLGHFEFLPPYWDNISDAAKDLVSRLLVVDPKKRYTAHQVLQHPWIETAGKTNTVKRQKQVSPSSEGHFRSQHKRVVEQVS

[7] = system: Epidermal growth factor receptor (Homo sapiens), P00533 [L858R]; assay: Inhibition of EGFR L858R mutant at 1 uM; type: protein assay
How it was run: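 Single-concentration screen using Ambit Bioscience KINOMEscan technology across a panel of 250–400 kinases. Per-kinase inhibition from this screen was summarized as S(90), the fraction of kinases inhibited by more than 90%.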

Sequence of Mitogen-activated protein kinase kinase kinase kinase 1 (Homo sapiens) (Q92918 whole entry, looked up): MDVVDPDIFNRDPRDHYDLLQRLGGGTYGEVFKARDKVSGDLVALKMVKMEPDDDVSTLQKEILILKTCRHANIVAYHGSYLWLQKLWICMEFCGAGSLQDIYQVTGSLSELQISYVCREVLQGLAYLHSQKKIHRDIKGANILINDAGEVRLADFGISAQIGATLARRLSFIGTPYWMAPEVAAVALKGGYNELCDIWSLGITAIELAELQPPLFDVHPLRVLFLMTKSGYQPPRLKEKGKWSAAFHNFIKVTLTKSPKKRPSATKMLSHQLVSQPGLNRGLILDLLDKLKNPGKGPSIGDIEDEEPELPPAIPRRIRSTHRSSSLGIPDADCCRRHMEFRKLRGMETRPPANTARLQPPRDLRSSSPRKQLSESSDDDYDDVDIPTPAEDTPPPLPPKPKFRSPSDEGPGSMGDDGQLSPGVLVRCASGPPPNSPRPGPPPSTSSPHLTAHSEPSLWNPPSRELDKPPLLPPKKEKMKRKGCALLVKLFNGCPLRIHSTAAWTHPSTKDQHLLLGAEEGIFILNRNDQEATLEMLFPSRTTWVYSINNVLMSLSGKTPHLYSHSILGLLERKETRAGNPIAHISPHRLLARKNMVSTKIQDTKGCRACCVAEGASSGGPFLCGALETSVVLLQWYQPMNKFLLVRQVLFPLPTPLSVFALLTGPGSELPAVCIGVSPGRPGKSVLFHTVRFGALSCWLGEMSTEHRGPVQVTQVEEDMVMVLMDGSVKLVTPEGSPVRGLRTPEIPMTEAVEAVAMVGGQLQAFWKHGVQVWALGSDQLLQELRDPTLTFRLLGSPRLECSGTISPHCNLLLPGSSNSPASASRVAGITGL
Sequence of Insulin-like growth factor 1 receptor (Homo sapiens) (P08069 31-736 limits assumed): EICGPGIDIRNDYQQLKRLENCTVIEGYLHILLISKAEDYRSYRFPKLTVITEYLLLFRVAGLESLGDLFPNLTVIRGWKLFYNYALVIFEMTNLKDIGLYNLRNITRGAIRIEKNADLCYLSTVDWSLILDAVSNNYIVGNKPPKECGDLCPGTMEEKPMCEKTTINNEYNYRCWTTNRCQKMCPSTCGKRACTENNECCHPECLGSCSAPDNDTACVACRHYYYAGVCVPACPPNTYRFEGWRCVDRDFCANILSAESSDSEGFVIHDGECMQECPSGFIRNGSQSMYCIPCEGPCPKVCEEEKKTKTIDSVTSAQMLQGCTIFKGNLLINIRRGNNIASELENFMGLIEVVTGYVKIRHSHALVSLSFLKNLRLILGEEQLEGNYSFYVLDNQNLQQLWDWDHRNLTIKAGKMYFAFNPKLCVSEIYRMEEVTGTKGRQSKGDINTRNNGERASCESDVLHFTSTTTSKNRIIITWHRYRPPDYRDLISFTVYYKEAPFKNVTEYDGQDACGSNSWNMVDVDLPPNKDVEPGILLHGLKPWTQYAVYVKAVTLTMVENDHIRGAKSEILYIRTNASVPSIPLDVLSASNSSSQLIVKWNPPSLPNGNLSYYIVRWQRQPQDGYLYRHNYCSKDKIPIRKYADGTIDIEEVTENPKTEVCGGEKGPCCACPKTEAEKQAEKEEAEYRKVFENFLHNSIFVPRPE
Sequence of Insulin-like growth factor 1 receptor (Homo sapiens) (P08069 741-1367 limits assumed): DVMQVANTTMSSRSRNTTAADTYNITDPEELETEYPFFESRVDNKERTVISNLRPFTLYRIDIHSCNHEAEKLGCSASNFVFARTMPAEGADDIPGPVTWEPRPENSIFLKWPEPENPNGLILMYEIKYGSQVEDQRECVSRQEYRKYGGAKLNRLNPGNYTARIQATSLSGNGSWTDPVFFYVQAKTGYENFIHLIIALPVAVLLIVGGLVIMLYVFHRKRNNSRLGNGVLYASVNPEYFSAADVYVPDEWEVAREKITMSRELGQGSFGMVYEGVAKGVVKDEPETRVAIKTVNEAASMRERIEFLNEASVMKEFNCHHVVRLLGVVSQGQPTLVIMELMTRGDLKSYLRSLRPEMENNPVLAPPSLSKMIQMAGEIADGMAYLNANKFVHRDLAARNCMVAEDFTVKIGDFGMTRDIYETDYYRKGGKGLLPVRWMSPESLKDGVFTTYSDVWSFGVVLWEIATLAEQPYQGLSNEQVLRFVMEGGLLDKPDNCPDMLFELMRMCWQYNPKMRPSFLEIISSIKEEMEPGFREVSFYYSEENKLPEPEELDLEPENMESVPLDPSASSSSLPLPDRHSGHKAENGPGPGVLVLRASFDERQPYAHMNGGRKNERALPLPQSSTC
Sequence of Epidermal growth factor receptor (Homo sapiens), P00533 [L858R] (P00533 whole entry L858R): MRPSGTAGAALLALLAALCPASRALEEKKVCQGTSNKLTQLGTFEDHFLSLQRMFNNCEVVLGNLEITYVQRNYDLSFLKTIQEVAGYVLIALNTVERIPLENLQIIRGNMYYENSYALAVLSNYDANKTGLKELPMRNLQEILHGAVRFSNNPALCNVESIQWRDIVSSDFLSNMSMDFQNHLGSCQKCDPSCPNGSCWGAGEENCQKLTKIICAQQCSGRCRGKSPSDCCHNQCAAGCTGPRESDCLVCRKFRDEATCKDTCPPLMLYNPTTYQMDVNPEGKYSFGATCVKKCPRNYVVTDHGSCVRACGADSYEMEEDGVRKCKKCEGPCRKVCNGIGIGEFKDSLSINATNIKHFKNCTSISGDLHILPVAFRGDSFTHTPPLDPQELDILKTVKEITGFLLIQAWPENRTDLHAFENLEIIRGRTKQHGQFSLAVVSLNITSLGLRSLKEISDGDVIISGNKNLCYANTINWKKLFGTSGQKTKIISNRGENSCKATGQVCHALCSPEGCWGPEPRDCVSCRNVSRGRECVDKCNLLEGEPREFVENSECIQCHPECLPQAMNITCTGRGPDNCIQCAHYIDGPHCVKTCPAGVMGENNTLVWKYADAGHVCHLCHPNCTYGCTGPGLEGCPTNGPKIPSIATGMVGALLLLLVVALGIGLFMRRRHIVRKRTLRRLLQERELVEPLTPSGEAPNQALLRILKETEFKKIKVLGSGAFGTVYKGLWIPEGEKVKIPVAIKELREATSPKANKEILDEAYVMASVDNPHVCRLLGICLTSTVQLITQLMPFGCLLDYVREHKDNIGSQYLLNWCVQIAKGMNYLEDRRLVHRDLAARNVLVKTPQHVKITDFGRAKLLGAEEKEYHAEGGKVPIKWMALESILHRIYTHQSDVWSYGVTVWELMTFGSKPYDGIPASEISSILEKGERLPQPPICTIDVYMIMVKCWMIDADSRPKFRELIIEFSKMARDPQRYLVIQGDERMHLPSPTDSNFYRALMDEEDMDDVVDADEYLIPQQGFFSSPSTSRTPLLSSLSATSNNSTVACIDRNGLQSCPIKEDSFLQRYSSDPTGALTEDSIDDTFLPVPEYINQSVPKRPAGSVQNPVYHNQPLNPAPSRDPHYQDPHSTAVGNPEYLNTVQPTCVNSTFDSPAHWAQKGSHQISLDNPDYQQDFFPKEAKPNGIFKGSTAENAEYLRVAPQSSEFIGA
Sequence of Bone morphogenetic protein receptor type-1B (Homo sapiens) (O00238 whole entry): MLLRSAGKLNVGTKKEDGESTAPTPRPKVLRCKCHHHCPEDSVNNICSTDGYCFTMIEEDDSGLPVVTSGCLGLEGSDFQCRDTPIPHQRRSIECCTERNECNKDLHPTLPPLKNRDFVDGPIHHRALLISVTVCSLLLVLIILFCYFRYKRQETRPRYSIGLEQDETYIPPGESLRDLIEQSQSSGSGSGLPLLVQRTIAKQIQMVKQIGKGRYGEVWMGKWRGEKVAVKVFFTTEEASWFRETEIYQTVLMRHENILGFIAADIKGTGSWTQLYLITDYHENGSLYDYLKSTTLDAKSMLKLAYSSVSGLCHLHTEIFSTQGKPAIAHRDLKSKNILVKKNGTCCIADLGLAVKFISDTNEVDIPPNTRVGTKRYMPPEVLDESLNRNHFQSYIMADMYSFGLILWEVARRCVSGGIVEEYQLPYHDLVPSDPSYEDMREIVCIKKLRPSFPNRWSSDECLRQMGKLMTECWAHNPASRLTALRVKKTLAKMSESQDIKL

SMILES	inhibition [1]	inhibition [2]	inhibition [3]	inhibition [4]	inhibition [5]	inhibition [6]	inhibition [7]
CN1CCN(c2ccc(-c3cnc4c(c3)N(Cc3cc(F)ccc3F)CCN4)cn2)CC1	< 50%	< 50%	< 50%	< 50%	< 50%	89%	< 50%
CC(=O)N1CCN(c2cc(-c3cnc4c(c3)N(Cc3cc(Cl)ccc3C(F)(F)F)CCN4)ccn2)CC1	< 50%	< 50%	< 50%	< 50%	< 50%	92%	< 50%
CN1CCN(c2ccc(-c3cnc4c(c3)N(Cc3c(F)ccc(F)c3Cl)CCN4)cn2)CC1	< 50%	< 50%	< 50%	< 50%	< 50%	< 50%	< 50%
FC(F)(F)c1ccc(Cl)cc1CN1CCNc2ncc(-c3ccnc(N4CCNCC4)c3)cc21	< 50%	< 50%	< 50%	< 50%	< 50%	99%	< 50%
CN1CCN(c2ccc(-c3cnc4c(c3)N(Cc3cc(Cl)ccc3Cl)CCN4)cn2)CC1	< 50%	< 50%	< 50%	< 50%	< 50%	84%	< 50%
O=C(c1ccc(-c2cnc3c(c2)N(Cc2cc(Cl)ccc2C(F)(F)F)CCN3)cc1)N1CCC(N2CCCC2)CC1	88.7%	< 50%	–	–	–	–	< 50%
O=C(O)c1ccc(-c2cnc3c(c2)N(Cc2cc(Cl)ccc2C(F)(F)F)CCN3)cc1	–	< 50%	–	–	–	–	< 50%
CN1CCN(c2ccc(-c3cnc4c(c3)N(Cc3cc(Cl)ccc3C(F)(F)F)CCN4)cn2)CC1	< 50%	< 50%	< 50%	< 50%	< 50%	75%	< 50%
O=C(c1ccc(-c2cnc3c(c2)N(Cc2cc(Cl)ccc2C(F)(F)F)CCN3)cc1)N1CCCCC1	–	< 50%	–	–	–	–	< 50%
COC1CCN(C(=O)c2ccc(-c3cnc4c(c3)N(Cc3cc(Cl)ccc3C(F)(F)F)CCN4)cc2)CC1	–	< 50%	–	–	–	–	< 50%
